Compound activity as filed in PubChem BioAssay.
APJ ag: agonists of human apelin receptor APJ, primary screen, CHO-K1 cells, PathHunter beta-arrestin, luminescence; P35414; AID 2520, 2010; activation, % at 20 µM; 0.11% of 330,000 active; 0% DMSO wells, 100% apelin;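 active = activation more than six SD over the plate average, tested at 20 µM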
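system = engineered CHO-K1 APJ arrestin reporter cells | input = 1000 cells per well | timing = overnight seeding, 90 min compound at 25 °C, 1 h detection | measured by = enzyme-fragment complementation luminescence | read-out = beta-arrestin recruitment to APJ as agonist activity, luminescent signal | control set = negative DMSO alone, positive Apelin-13 at 10 nM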
APJ antag: antagonists of human apelin receptor APJ, primary screen, CHO-K1 cells, beta-arrestin complementation, luminescence; inhibition, % at 20 µM; 0.32% of 330,000 active; P35414;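 active = inhibition above about 40% at 20 µM, limit read from the data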;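 note: cells challenged with 10 nM apelin-13 agonist together with compound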
CXCR6 block: CXCR6 receptor inhibitors, primary screen, cell-based, beta-arrestin, luminescence, CHO-K1 PathHunter, 1536-well; 0.36% of 360,000 active; inhibition, % at 20 µM; AID 602244, 2012; C-X-C chemokine receptor type 6 (Homo sapiens), O00574; in the data active = inhibition above about 34%, passing the limit was not always enough;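 note: antagonist mode with CXCL16 agonist at 10 nM final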
Target sequence (O00574 whole entry, looked up): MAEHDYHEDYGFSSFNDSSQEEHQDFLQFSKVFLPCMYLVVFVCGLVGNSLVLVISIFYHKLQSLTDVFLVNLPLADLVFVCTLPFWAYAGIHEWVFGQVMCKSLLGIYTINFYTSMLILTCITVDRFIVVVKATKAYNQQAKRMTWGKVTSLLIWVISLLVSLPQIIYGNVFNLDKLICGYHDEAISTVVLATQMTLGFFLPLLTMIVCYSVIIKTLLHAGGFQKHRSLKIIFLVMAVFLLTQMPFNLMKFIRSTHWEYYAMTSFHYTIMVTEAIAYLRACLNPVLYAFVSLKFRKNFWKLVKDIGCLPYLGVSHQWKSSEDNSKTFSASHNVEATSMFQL
EBI2 block: EBI2 receptor antagonists, beta-arrestin recruitment, primary screen, cell-based, luminescence, 7a,25-OHC stimulation, uHTS. 7a,25-OHC stimulated. G-protein coupled receptor 183 (Homo sapiens), P32249. AID 651636, 2012. 0.81% of 360,000 active. inhibition, % at 5 µM; in the data active = inhibition above about 38%;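 note: enzyme fragment complementation signal reports receptor beta-arrestin coupling in cells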
CCR6 antag: CCR6 receptor antagonists, primary screen, cell-based, CHO-K1, luminescence, beta-arrestin, uHTS; C-C chemokine receptor type 6 (Homo sapiens), P51684; CHO-K1 CCR6 PathHunter beta-arrestin, CCL20-stimulated; inhibition, % at 20 µM; 0.49% of 340,000 active;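 active = compounds whose inhibition of the agonist-driven luminescence signal at 20 µM reaches about 50%, limit read from the data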;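 note: cells stimulated with CCL20 at 14 nM final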
Hits are given with their value; - = inactive; . = no result given; ! = repeats disagree. Shown are actives, neighbours in structure and some others; about 1.5% of the full set was active somewhere.

SMILES	APJ ag	APJ antag	CXCR6 block	EBI2 block	CCR6 antag
CC(C)NC(=O)c1cc(C2CCCCN2S(=O)(=O)c2cccc3cccnc23)on1 (stereo unspecified)	.	.	-	-	.
CN(C)c1ccnc2sc3c(NCC(O)CO)ncnc3c12 (stereo unspecified)	-	-	-	-	-
Cc1cn([C@H]2C[C@H](O)[C@@H](CNC(=O)[C@@H]3CCCN3Cc3ccccc3)O2)c(=O)[nH]c1=O	.	.	-	-	.
C[C@@H]1[C@H](c2ccccc2)Oc2ccc(Cl)cc2S(=O)(=O)N1CC1CCCN1C(=O)OC(C)(C)C (stereo partly specified)	.	.	-	-	-
CC(C)(C)S(=O)N1Cc2cc(C(=O)NCc3ccc4c(c3)OCO4)nc(-c3cccc(-c4ccncc4)c3)c2[C@H]1CCO (stereo partly specified)	.	.	-	-	.
Cc1cccc(N(CC(=O)NCc2ccco2)S(=O)(=O)c2ccccc2)c1	.	.	-	-	.
Cc1[nH]c2ccccc2c1/C=N/Nc1ccccc1[N+](=O)[O-]	-	43	-	-	-
O=C1N[C@H](Cc2ccccc2)COC(=O)[C@H](Cc2ccc(F)cc2)CC/C=C/C[C@H]1CC(=O)N(CCO)Cc1ccccc1	-	-	41	-	-
CCCCCCCCCCCCCCCCn1cc[n+](C)c1	-	-	-	-	57!
CCOC(=O)/C(N=Nc1ccc(F)cc1)=C(/O)c1ccc([N+](=O)[O-])cc1	-	-	-	-	-
CCSC1(SCC)N=C(N)C2(C#N)C(c3ccc(F)cc3)C12C#N (stereo unspecified)	-	-	67	-	-
O=C(O)c1cccc(CN2C(=O)S/C(=C/c3ccccc3[N+](=O)[O-])C2=O)c1	-	-	-	-	-
O=C(COc1ccccc1)NCC(=O)N1CCCC(C(F)(F)F)C1 (stereo unspecified)	.	.	-	-	-
CCCN1C(=O)/C(=C2/C=Cc3ccccc3N2CC)SC1=S	-	42	-	-	-
CC(=O)[C@]1(O)Cc2c(O)c3c(c(O)c2[C@@H](O[C@H]2C[C@H](N)[C@H](O)[C@H](C)O2)C1)C(=O)c1ccccc1C3=O	-	-	.	.	81
O=C1/C(=C/c2ccc(O)c([N+](=O)[O-])c2)SC(=S)N1Cc1ccccc1	-	50	44	-	54
COc1cc(N=Nc2ccc(Br)cc2)cc(C=O)c1O	.	.	53	-	.
O=C1/C(=C\c2ccc(O)cc2)SC(=S)N1c1cccnc1	-	57	49	-	64
Cc1[nH][nH]c(=O)c1C(c1c(C)[nH][nH]c1=O)c1cn(Cc2ccc(Cl)c(Cl)c2)c2ccccc12	.	.	54	-	77
CC(C)c1ccc([C@@H]2O[C@H](CCc3ccccc3)CC3=C2C(=O)OC(C)(C)O3)cc1	.	.	-	-	.
Oc1ccc(/C=N/Nc2cc(N3CCCC3)nc(N3CCCC3)n2)cc1	-	-	-	55	-
Cc1ccccc1NC1=C/C(=N\S(=O)(=O)c2cccs2)c2ccccc2C1=O	-	-	-	-	56
CCCN1C(=O)/C(=C/c2ccc(C)s2)SC1=Nc1ccc(OC)cc1	-	-	-	-	-
O=[N+]([O-])c1cc(Cl)cc(/C=N/NC(=S)Nc2ccc(S(=O)(=O)N3CCOCC3)cc2)c1O	-	-	-	-	60
COc1ccc(CCNC(=O)C(C)n2nc(C)c3c(C)n(-c4ccc(C)cc4)nc3c2=O)c(OC)c1 (stereo unspecified)	-	-	-	-	-
SMILES	APJ ag	APJ antag	CXCR6 block	EBI2 block	CCR6 antag
COc1ccc(Nc2ccc(OC)cc2)cc1	-	-	-	-	-
CCc1ccc(NC(=O)c2ccc3c(c2)C(=O)N(Cc2ccco2)C3=O)cc1	-	-	-	84	-
COc1ccc2ccc(OC)c(/C=N/n3cnnc3)c2c1	-	-	-	-	-
Cn1nc(-c2ccccc2)cc1NC(=O)[C@@H]1O[C@H](CO)[C@H](O)[C@H](O)[C@H]1O	.	.	-	-	.
CNC[C@H]1Oc2ccc(NC(=O)C3CCCCC3)cc2CC(=O)N([C@H](C)CO)C[C@@H]1C	-	-	-	-	-
Cc1[nH][nH]c(=O)c1C(c1c(C)[nH][nH]c1=O)c1cn(Cc2ccc(F)cc2)c2ccccc12	.	.	62	-	79
CCCN1/C(=C2/SC(=S)N(CC)C2=O)C=Cc2ccccc21	-	-	-	-	54
CC1=C(C(=O)OC2CCCC2)C(c2ccc(C)o2)C2=C(CC(c3cccs3)CC2=O)N1 (stereo unspecified)	-	-	-	-	58
Cc1ccc(C2=NC(=O)/C(=C/c3cc(O)c(O)c(Br)c3)S2)cc1	-	-	-	-	-
Nc1ncnc2c1ncn2-c1ccccc1Cl	.	.	-	-	-
COc1cc2cc(C(=O)N3CCC(Cc4ccccc4)CC3)[nH]c2cc1OC	-	-	-	-	-
COC(=O)C1=C(C)NC2=C(C(=O)CC(c3cccs3)C2)C1c1ccsc1 (stereo unspecified)	.	.	-	-	58
CN(C)c1c([N+](=O)[O-])cc(N2C(=O)C=CC2=O)cc1[N+](=O)[O-]	.	.	75	-	.
O=C1Nc2ccc(Br)cc2/C1=C/C(=O)c1ccc2c(c1)OCO2	-	-	-	85	-
Cc1c(NS(=O)(=O)c2cccs2)cccc1-c1nc2cccnc2s1	-	-	-	-	-
CCOc1ccc2nc(NC(=O)Nc3ccccc3)sc2c1	-	-	-	-	-
N#CC(=C1C=CC(=NO)C(Cl)=C1)c1ccc(Cl)cc1	.	.	-	-	67
COc1ccc(NC(=O)c2cc(-c3ccc(F)cc3OC)n[nH]2)c(C)c1	.	.	-	-	.
CC(=O)Nc1cccc(NS(=O)(=O)c2ccc3c(c2)CCC(=O)N3)c1	.	.	-	-	.
Cc1[nH]n(-c2ccccc2)c(=O)c1C=Nc1cccc2cccnc12	-	94	54	96	52
CNC(=S)Nc1ccc(OCc2ccccc2)cc1	-	-	-	-	-
Cc1nc(N)nc(N)c1/C=C/C(C)(C)c1ccc(Cl)cc1	.	.	-	-	-
CCc1ccccc1Oc1nc(NCc2ccccc2)nc2ccsc12	.	.	-	-	.
Cn1c(=O)c2c(n(Cc3ccccc3)c1=O)NC(=O)C2CC(=O)NCc1cccc(Cl)c1 (stereo unspecified)	-	-	-	-	-
C=C1CC(COc2ccc3c(C)c(Cl)c(=O)oc3c2)(c2ccccc2)OC1=O (stereo unspecified)	.	.	37	56	-
O=C(NCCc1c[nH]c2ccccc12)c1cccc(S(=O)(=O)Nc2ccccc2Cl)c1	-	-	-	-	-
COc1ccc(C(=O)C(C)OC(=O)c2cccc(S(=O)(=O)Nc3cc(Cl)c(OC)cc3OC)c2)cc1 (stereo unspecified)	-	-	-	37	-
CCOC(=O)c1c(NC(N)=O)sc(C)c1C	-	-	-	-	-
Cc1[nH]n(C2=NCCS2)c(=O)c1N=Nc1cccc(C(F)(F)F)c1	-	-	53.2	-	58.1
CCOc1ccc2oc(C(=O)N3CCN(c4ccccn4)CC3)c(C)c2c1	-	-	-	63	-
